Each block holds one compound with its values, some of them ahead of it.
Assays:
[1] = target: Sodium-dependent serotonin transporter (Rattus norvegicus, UniProt P31652); experiment: Affinity for RB Serotonin transporter was determined in vitro by incubating compound
In short: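 Radioligand binding to the 5-HT transporter with [³H]-paroxetine. Ki values are the mean of 2–3 experiments, each run in triplicate at six concentrations. 95% confidence limits were generally within 15% of the mean.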

[2] = target: T1, 5-hydroxytryptamine receptor 1A (Homo sapiens) (UniProt P08908); experiment: In vitro agonist activity at the 5-hydroxytryptamine 1A receptor; assay type: functional
T1 sequence (whole entry): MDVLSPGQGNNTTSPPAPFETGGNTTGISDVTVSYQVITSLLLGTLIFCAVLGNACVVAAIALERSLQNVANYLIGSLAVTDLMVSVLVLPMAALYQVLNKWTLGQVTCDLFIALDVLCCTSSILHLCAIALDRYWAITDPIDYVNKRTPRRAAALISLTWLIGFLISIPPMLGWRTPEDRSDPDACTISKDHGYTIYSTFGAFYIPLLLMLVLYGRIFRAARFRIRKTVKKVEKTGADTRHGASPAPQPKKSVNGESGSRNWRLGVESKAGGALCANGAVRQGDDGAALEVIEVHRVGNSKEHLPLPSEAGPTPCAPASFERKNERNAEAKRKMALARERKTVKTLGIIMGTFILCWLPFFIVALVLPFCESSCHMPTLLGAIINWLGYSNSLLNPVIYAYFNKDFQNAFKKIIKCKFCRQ

[3] = target: Sodium-dependent serotonin transporter (Homo sapiens, UniProt P31645); experiment: Affinity for HC Serotonin transporter determined in vitro by incubating compound and [3H]5-HT with human carcinoma (Jar cells), previously treated with staurosporine; assay type: cell-based
Sodium-dependent serotonin transporter (Homo sapiens, UniProt P31645), sequence (P31645 whole entry): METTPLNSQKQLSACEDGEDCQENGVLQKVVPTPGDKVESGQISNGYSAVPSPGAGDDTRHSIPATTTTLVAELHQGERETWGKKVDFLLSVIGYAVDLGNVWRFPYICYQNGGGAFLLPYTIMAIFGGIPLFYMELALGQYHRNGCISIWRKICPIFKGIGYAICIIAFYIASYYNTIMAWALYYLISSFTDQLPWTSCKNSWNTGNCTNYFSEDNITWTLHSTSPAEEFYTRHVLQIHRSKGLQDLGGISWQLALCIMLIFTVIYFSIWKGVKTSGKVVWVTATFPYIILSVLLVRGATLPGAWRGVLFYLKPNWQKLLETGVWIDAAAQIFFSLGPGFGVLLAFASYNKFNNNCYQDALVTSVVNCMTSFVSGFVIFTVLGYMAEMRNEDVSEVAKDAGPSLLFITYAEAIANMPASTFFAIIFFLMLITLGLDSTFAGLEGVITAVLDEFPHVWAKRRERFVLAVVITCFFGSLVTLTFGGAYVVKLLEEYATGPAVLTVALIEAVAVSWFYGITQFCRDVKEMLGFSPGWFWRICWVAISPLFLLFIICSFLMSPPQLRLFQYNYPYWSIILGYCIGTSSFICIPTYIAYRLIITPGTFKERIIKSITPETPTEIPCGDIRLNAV
In short: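 Read-out is specific [³H]-5-HT uptake into Jar human carcinoma cells pretreated with staurosporine to enhance transporter expression, after incubation with the test compound.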

[4] = target: T2, Adrenergic receptor alpha-1 (Rattus norvegicus, UniProt P15823+P23944+P43140); experiment: In vitro binding affinity towards Alpha-1 adrenergic receptor was determined by the displacement of [3H]prazosin; assay type: protein assay
T2 sequence (P15823 whole entry): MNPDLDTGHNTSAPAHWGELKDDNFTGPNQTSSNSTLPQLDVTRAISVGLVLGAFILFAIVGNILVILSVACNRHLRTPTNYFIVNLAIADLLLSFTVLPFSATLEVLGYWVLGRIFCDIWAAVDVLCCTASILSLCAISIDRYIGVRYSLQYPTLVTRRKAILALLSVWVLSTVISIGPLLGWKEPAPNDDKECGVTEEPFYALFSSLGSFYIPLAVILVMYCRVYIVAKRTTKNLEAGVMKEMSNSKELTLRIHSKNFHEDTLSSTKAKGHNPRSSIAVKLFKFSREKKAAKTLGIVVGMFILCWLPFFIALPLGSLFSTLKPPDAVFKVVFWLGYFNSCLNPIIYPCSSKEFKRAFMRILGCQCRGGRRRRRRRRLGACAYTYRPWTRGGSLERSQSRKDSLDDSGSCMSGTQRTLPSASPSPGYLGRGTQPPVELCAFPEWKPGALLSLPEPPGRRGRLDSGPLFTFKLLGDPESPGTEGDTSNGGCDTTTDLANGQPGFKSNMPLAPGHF
T2 sequence (P23944 whole entry): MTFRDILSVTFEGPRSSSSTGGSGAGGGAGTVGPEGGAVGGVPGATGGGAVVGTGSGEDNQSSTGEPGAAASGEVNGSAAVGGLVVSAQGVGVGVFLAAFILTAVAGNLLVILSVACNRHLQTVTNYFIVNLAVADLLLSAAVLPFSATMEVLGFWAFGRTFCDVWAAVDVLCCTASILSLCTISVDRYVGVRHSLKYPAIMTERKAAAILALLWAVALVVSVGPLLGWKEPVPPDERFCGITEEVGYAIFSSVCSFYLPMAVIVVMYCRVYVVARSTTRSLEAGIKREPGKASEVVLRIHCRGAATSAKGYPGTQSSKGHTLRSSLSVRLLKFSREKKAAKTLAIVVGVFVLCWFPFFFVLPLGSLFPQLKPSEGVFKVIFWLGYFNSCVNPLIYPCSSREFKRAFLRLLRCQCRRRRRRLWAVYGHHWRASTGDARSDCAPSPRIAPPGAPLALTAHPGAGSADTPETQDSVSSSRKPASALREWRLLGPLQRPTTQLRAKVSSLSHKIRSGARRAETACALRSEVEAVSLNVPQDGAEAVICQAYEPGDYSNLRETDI
T2 sequence (P43140 whole entry): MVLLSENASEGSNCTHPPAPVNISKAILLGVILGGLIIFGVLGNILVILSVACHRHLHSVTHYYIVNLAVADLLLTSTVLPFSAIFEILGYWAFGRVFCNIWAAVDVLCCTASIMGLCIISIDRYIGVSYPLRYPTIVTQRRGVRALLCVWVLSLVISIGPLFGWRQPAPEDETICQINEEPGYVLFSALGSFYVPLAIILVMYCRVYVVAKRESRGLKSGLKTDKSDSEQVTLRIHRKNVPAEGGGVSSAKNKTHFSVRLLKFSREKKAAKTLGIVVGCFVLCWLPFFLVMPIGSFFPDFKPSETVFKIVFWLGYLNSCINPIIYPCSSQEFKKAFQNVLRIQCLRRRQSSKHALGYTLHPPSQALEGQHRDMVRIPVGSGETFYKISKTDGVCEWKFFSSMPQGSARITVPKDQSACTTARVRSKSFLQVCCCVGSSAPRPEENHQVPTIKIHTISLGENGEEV
In short: (§1)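 Displacement binding: [³H]-prazosin for α1 and [³H]-8-OH-DPAT for human 5-HT1A. Ki values are the mean of 2–3 experiments at six concentrations, each in triplicate. 95% confidence limits were generally within 15% of the mean.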

[5] = target: T1, 5-hydroxytryptamine receptor 1A (Homo sapiens); experiment: Agonist activity at the 5-hydroxytryptamine 1A receptor was determined in vitro using a [35S]GTP-gamma-S,; assay type: functional
[6] = target: T3, 5-hydroxytryptamine receptor 1A (Homo sapiens, UniProt P08908); experiment: Antagonism of 5-hydroxytryptamine 1A receptor was determined in vitro using a [35S]GTP-gamma-S,; assay type: functional
T3 sequence (P08908 whole entry): T1 sequence (whole entry)

[7] = target: T3, 5-hydroxytryptamine receptor 1A; experiment: Antagonism of 5-hydroxytryptamine 1A receptor determined in vitro; assay type: functional
[8] = target: T3, 5-hydroxytryptamine receptor 1A; experiment: In vitro binding affinity towards Human 5-hydroxytryptamine 1A receptor by the displacement of [3H]8-OH-DPAT; assay type: single protein; in short: as §1
[9] = target: T3, 5-hydroxytryptamine receptor 1A; experiment: Antagonism at the 5-hydroxytryptamine 1A receptor in vitro; assay type: functional
[10] = target: T3, 5-hydroxytryptamine receptor 1A; experiment: Antagonism at the 5-hydroxytryptamine 1A receptor was determined in vitro using a [35S]GTP-gamma-S,; assay type: functional
[11] = target: T1, 5-hydroxytryptamine receptor 1A (Homo sapiens); experiment: Agonist activity at the 5-hydroxytryptamine 1A receptor determined in vitro using a [35S]GTP-gamma-S,; assay type: functional

Sodium-dependent serotonin transporter (Rattus norvegicus, UniProt P31652), sequence (P31652 whole entry): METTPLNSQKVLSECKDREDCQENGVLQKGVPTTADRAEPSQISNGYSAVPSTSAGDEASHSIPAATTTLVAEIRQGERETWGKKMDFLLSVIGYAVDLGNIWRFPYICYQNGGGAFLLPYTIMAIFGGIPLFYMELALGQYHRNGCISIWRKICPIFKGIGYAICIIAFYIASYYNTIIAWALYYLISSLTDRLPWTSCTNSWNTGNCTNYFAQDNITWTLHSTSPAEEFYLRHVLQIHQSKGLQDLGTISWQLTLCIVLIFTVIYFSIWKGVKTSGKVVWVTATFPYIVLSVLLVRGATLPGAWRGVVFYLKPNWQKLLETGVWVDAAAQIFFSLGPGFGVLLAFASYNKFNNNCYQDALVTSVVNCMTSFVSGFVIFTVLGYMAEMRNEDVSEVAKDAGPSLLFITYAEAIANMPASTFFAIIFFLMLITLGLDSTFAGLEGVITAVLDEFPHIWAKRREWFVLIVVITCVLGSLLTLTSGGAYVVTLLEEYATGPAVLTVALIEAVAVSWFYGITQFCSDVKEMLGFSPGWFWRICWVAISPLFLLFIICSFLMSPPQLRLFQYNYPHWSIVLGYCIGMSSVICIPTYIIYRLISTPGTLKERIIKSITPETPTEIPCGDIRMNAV

Compound: Fc1ccc2[nH]cc(C3=CCN(CCOc4cccc5c4OCCO5)CC3)c2c1
Ki [1]: 1.17 nM
Emax [2]: 0
Ki [3]: 46.9 nM
Ki [4]: 30 nM
Emax [5]: 11
IC50 [6]: 684 nM
IC50 [7]: 1040 nM

Compound: C1=C(c2c[nH]c3ccccc23)CCN(CCOc2cccc3c2OCCO3)C1
Ki [1]: 0.17 nM
Emax [2]: 0
Ki [3]: 45 nM
Ki [4]: 4.7 nM
Emax [5]: 21
IC50 [6]: 222 nM
IC50 [7]: 115 nM

Compound: C1=C(c2c[nH]c3ncccc23)CCN(CCOc2cccc3[nH]ccc23)C1
Emax [2]: 0
Ki [3]: 175 nM
Ki [4]: 0.9 nM
Emax [5]: 7
IC50 [6]: 38.9 nM
IC50 [7]: 12 nM

Compound: Fc1ccc2c(C3=CCN(CCOc4cccc5c4OCCO5)CC3)c[nH]c2c1
Ki [1]: 0.15 nM
Ki [3]: 19.8 nM
Ki [4]: 4.1 nM
Emax [5]: 53
Ki [8]: 83.6 nM

Ki [1]: 0.01 nM
Compound: Fc1ccc2[nH]cc(CC3CCN(CCOc4cccc5c4OCCO5)CC3)c2c1

Compound: C1=C(c2c[nH]c3ccccc23)CCN(CCOc2cccc3ncccc23)C1
Ki [1]: 0.23 nM
Emax [2]: 0
Ki [3]: 93.6 nM
Ki [4]: 3.6 nM
Emax [5]: 14
IC50 [6]: 524 nM
Ki [8]: 92.6 nM
IC50 [7]: 686 nM

Compound: C1=C(c2c[nH]c3ncccc23)CCN(CCOc2cccc3c2OCCO3)C1
Emax [2]: 0
IC50 [9]: 969 nM
Ki [3]: 276 nM
Ki [4]: 33 nM
Emax [5]: 30

Compound: C1=C(c2c[nH]c3ncccc23)CCN(CCOc2cccc3ncccc23)C1
Emax [2]: 0
Ki [3]: 387 nM
Ki [4]: 78 nM
Emax [5]: 0
IC50 [10]: 181 nM
IC50 [7]: 90 nM

Compound: Fc1ccc2c(C3CCN(CCOc4cccc5c4OCCO5)CC3)c[nH]c2c1
Ki [1]: 4.7 nM
Emax [2]: 0
Ki [3]: 128 nM
Ki [4]: 2.8 nM
Emax [5]: 29.5
IC50 [6]: 666 nM
Ki [8]: 19.6 nM
IC50 [7]: 920 nM

Compound: C1=C(c2c[nH]c3ccccc23)CCN(CCOc2cccc3[nH]ccc23)C1
Ki [1]: 0.03 nM
Emax [2]: 0
Ki [3]: 41.2 nM
Ki [4]: 0.19 nM
IC50 [10]: 115 nM
Emax [11]: 7.5
Ki [8]: 21.6 nM
IC50 [7]: 33 nM
